Assays:
[1] = biological target: T1, Serotonin 2 (5-HT2) receptor (Rattus norvegicus, UniProt P30994+P08909+P14842); test: Ability to inhibit binding of titreated spiperone to 5-hydroxytryptamine 2 receptor in rat brain frontal cortex membranes; type: cell membranes, Membrane
Method in brief: (§1)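 5HT-2 binding in rat frontal cortex membranes with [3H]spiperone as radioligand. Tested at eleven concentrations between 0.1 and 10 000 nM, each in duplicate. IC50 is the concentration that halves specific binding, obtained by curve fitting.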

[2] = biological target: Serotonin 1 (5-HT1) receptor (Rattus norvegicus, UniProt P28564+P30940+P19327+P28565); test: Ability to inhibit binding of titreated serotonin to the 5-hydroxytryptamine 1 receptor in rat brain frontal cortex membranes; type: cell membranes, Membrane
[3] = biological target: T1, Serotonin 2 (5-HT2) receptor; test: Ability to inhibit binding of titreated spiperone to the 5-hydroxytryptamine 2 receptor in rat brain frontal cortex membranes; type: cell membranes, Membrane; method in brief: as §1
[4] = species: Rattus norvegicus; test: Effect on 5HIAA (5-hydroxyindoleacetic acid) concentration in hypothalamus as an index of serotonin turnover in male Wistar rats expressed as percent of control; type: functional
Method in brief: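 Hypothalamic 5-hydroxyindoleacetic acid in male Wistar rats, used as an index of serotonin turnover. Measured by liquid chromatography with electrochemical detection and expressed as percent of control.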

[5] = system: Rattus norvegicus; test: In vivo serum corticosterone concentration in male Wistar rats after injecting 0.3 mg/kg of compound subcutaneously; type: functional, organism-based; parameters: dose 0.3 mg/kg
Method in brief: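 Serum corticosterone in male Wistar rats, measured spectrofluorometrically and reported per 100 mL of serum.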

SMILES | IC50 [1] | IC50 [2] | IC50 [3] | 5-HIAA level, % of control [4] | Concentration [5]
CCCN(CCC)C1Cc2cccc3[nH]cc(c23)C1 (stereo unspecified) | 0.723 µM | 0.141 µM | – | – | –
CCCN(CCC)C1Cc2c[nH]c3ccc(OC)c(c23)C1 (stereo unspecified) | – | 0.036 µM | 1.179 µM | 58% | 48 µg 100ml-1
CCCN(CCC)C1Cc2c[nH]c3ccc(Br)c(c23)C1 (stereo unspecified) | 15.444 µM | 0.241 µM | – | 77% | 13 µg 100ml-1
CCCN(CCC)C1Cc2c[nH]c3ccc(C(N)=O)c(c23)C1 (stereo unspecified) | – | 0.083 µM | 4.817 µM | 61% | 49 µg 100ml-1
COc1ccc2[nH]cc3c2c1CC(N(C)C)C3 (stereo unspecified) | – | 0.096 µM | 1.756 µM | 65% | 41 µg 100ml-1
CCCN(CCC)C1Cc2c[nH]c3ccc(C#N)c(c23)C1 (stereo unspecified) | 0.39 µM | 0.09 µM | – | 90% | 47 µg 100ml-1
CN(C)C1Cc2c[nH]c3ccc(C(N)=O)c(c23)C1 (stereo unspecified) | – | 0.39 µM | 5.44 µM | 99% | 9 µg 100ml-1
